# Source: article PMC2992178 (Diabetes Care, 2010)
# Where two headings read alike, the source gives them in different places.
# Experiments:
# healthy subjects = experiment: Euglycemic clamp; type: in vivo, human; details: 10 units s.c.
# How it was run: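 Healthy volunteers fasted overnight from 8:00 p.m., then received a single 10-unit lispro dose by pen with an 8-mm needle. It went into abdominal subcutaneous fat 8 cm above the umbilicus and 10 cm from the midline. Plasma glucose was read every 5 min and clamped at 5–6 mmol/l with IV 20% dextrose for 8 h. GIRmax, tGIRmax and GItot came from GIR–time data; GIR was also plotted against plasma lispro concentration.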
# [1] = type: in vivo, human; details: for AUC0-∞/D, AUC0-∞ to dose ratio / Cmax/D, Cmax to dose ratio / Cl, clearance / Mean resistance time / Vz, volume of distribution / Cmax, maximum plasma concentration / Tmax, time to maximal concentration / t½, half-life: obese type 2 diabetes (n=7), mean ± SD; for Cl, clearance / Mean resistance time / Vz, volume of distribution / t½, half-life: noncompartmental; for Cmax, maximum plasma concentration / Tmax, time to maximal concentration: plasma RIA; for t½, half-life: plasma
# [2] = system: obese subjects with type 2 diabetes; experiment: Euglycemic clamp; type: in vivo, human; details: obese type 2 diabetes
# [3] = Plasma lispro pharmacokinetics after subcutaneous injection, healthy subjects; type: in vivo, human; details: healthy subjects (n=6), 10 units s.c., mean ± SD
# How it was run: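 Venous blood was drawn every 10 min for 3 h, then every 20 min, after a 10-unit subcutaneous abdominal lispro dose under a euglycemic clamp. Type 2 diabetic subjects had first received an overnight IV insulin infusion. Samples went into citrate tubes with protease inhibitors, were spun at 4°C, snap-frozen and stored at −80°C. Lispro was measured by specific radioimmunoassay in duplicate. Noncompartmental analysis gave Cmax, AUC0-∞, Cl and dose ratios; non-normal data were log-transformed.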
substance,measurement,setting,value
lispro,average difference between Tmax and tGIRmax,healthy subjects,0.317 h
same,initial GIR response,healthy subjects; at insulin concentrations nearing 40 pmol/l,2.22 mg/kg/min
same,Cmax/D lower in subjects with type 2 diabetes than in healthy subjects,"[1]; 10 units s.c., P < 0.001",41%
same,"AUC0-∞/D, AUC0-∞ to dose ratio",[1]; 10 units s.c.,1.056 ± 0.264 min/L
same,"Cmax/D, Cmax to dose ratio",[1]; 10 units s.c.,0.0054 ± 0.0005 L
same,"Cl, clearance",[1]; 10 units s.c.,0.99 ± 0.22 L/min
same,Mean resistance time,[1]; 10 units s.c.,180 ± 65 min
same,"Vz, volume of distribution",[1]; 10 units s.c.,118 ± 34 L
same,"Cmax, maximum plasma concentration",[1]; 10 units s.c.,310 ± 28 pmol/L
same,"Tmax, time to maximal concentration",[1]; 10 units s.c.,0.928 ± 0.233 h
same,"t½, half-life",[1]; 10 units s.c.,1.67 ± 0.567 h
same,"AUC0-∞/D, AUC0-∞ to dose ratio",[1]; 30 units s.c.,1.140 ± 0.188 min/L
same,"Cmax/D, Cmax to dose ratio",[1]; 30 units s.c.,0.0047 ± 0.0012 L
same,"Cl, clearance",[1]; 30 units s.c.,0.90 ± 0.14 L/min
same,Mean resistance time,[1]; 30 units s.c.,196 ± 30 min
same,"Vz, volume of distribution",[1]; 30 units s.c.,104 ± 53 L
same,"Cmax, maximum plasma concentration",[1]; 30 units s.c.,808 ± 218 ^‖ pmol/l
same,"Tmax, time to maximal concentration",[1]; 30 units s.c.,1.48 ± 0.365 h
same,"t½, half-life",[1]; 30 units s.c.,1.62 ± 0.633 h
same,"AUC0-∞/D, AUC0-∞ to dose ratio",[1]; 50 units s.c.,1.296 ± 0.208 min/L
same,"Cmax/D, Cmax to dose ratio",[1]; 50 units s.c.,0.0046 ± 0.0012 L
same,"Cl, clearance",[1]; 50 units s.c.,0.79 ± 0.13 L/min
same,Mean resistance time,[1]; 50 units s.c.,236 ± 49 min
same,"Vz, volume of distribution",[1]; 50 units s.c.,107 ± 46 L
same,"Cmax, maximum plasma concentration",[1]; 50 units s.c.,"1,313 ± 346 ^‖ ^# pmol/l"
same,"t½, half-life",[1]; 50 units s.c.,2.27 ± 1.2 h
same,delay of Tmax,"[1]; obese type 2 diabetes, 50 units versus 10 units, P < 0.001",1.23 h
same,GIRmax as % of the value measured in healthy subjects,"[2]; 10 units s.c., P < 0.0001",7%
same,GItot as % of the value measured in healthy subjects,"[2]; 10 units s.c., P < 0.0001",4%
same,prolongation of tGIRmax versus healthy subjects,"[2]; 10 units s.c., P < 0.0001",1 h
same,average difference between Tmax and tGIRmax,"[2]; 10 units s.c., P < 0.0007 versus healthy",1.23 h
same,average difference between Tmax and tGIRmax,[2]; 30 units s.c.,1.43 h
same,average difference between Tmax and tGIRmax,[2]; 50 units s.c.,1.92 h
same,"AUC0-∞/D, AUC0-∞ to dose ratio",[3],1.190 ± 0.302 min/L
same,"Cmax/D, Cmax to dose ratio",[3],0.0091 ± 0.0007 L
same,"Cl, clearance",[3]; noncompartmental,0.88 ± 0.21 L/min
same,Mean resistance time,[3]; noncompartmental,119 ± 21 min
same,"Vz, volume of distribution",[3]; noncompartmental,67 ± 16 L
same,"Cmax, maximum plasma concentration",[3]; plasma RIA,0.523 ± 0.042 nM
same,"Tmax, time to maximal concentration",[3]; plasma RIA,0.805 ± 0.0683 h
same,"AUC0-∞, area under the lispro plasma concentration curve","[3]; plasma RIA, noncompartmental","68,462 ± 17,346 pmol/min/l"
same,"t½, half-life","[3]; plasma, noncompartmental",1.12 ± 0.25 h
